Calls of active or inactive are those of the source. The calls are words filed in the database; no cut-off is given here. Non-standard residues stand in square brackets, D forms with d. Residues, ends and D or L forms follow the SMILES beside them. *: point of attachment. X4 = CC1(C)[C@@H]2C[C@H]1[C@]1(C)OB([C@@H](CCCBr)N*)O[C@@H]1C2; dboroNva(5-Br) = OB(O)[C@@H](CCCBr)N*; dboroPhe = OB(O)[C@@H](Cc1ccccc1)N*; Benzoyl(4-I) = O=C(c1ccc(I)cc1)*; X2 = CC(C)C[C@@H](N*)B(O)O; Nle = CCCC[C@H](N)C(=O)O; Cbz = O=C(OCc1ccccc1)*; Ahx = NCCCCCC(=O)O

Series [1] has as its system Mus musculus. The experiment in a line: Biodistribution in tumor of nude mouse xenografted with human LNCAP cells expressing PSA at 230 to 580 uCi after 3 to 4 hrs by gamma counting analysis. In kind it is ADME, organism-based, Neoplasm. To be noted: in vivo. In outline:
(§1)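 Single mice sacrificed at 2, 4 and 6 h (or 2 and 4 h). Liver, kidney, heart, brain, muscle and tumor weighed and gamma-counted. Counts corrected for background and decay; %ID/g calculated against 0.01 mL of dosing solution.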
On the technique in general: Xenograft models place foreign cells or tissue in a host animal.

Another series has as its system Kidney. The experiment in a line: Biodistribution in nude mouse kidney xenografted with human LNCAP cells expressing PSA at 230 to 580 uCi after 2 hrs by gamma counting analysis. Type of series: ADME, organism-based. To be noted: in vivo. The essentials: as §1
Another series relates to Liver. The experiment in a line: Biodistribution in nude mouse liver xenografted with human LNCAP cells expressing PSA at 230 to 580 uCi after 2 hrs by gamma counting analysis. To be noted: in vivo. In kind it is ADME, organism-based. The essentials: as §1
Series [2] can be described thus: Half life in ip dosed mouse. Conditions: in vivo. In kind it is ADME, organism-based. The essentials: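 Four animals sacrificed per time point; plasma counts per second normalised to starting counts.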
The nature of series [3]: Selectivity ratio of Ki for bovine pancreas chymotrypsin to Ki for human seminal fluid PSA.
Series [4] can be described thus: Inhibition of bovine pancreas chymotrypsin using Suc-AAPF-AMC as substrate measured for 30 mins by fluorescence assay. Further details: species or system Bos taurus. In outline:
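Inhibitor added from DMSO stock; substrate added last and AMC fluorescence read immediately. Ki = 1/slope × 1/(1+[S]/Km), from V0/Vi−1 plotted against [I].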

Series [5] concerns the target T1, Prostate-specific antigen (Homo sapiens, UniProt P07288).
T1 sequence (P07288 whole entry): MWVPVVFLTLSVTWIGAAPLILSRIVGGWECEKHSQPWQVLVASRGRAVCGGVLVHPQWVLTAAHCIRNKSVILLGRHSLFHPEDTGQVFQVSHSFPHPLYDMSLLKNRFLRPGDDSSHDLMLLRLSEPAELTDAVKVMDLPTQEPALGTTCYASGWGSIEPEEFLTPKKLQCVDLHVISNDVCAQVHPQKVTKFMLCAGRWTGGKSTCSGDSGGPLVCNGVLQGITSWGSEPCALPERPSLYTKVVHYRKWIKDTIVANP
The experiment in a line: Inhibition of PSA (unknown origin).

In series [6] the target is T1, Prostate-specific antigen. The experiment in a line: Inhibition of PSA (unknown origin) using Mu-SRKSQQY-AMC as substrate by fluorescence assay. In outline: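 Inhibitor added from DMSO stock. AMC fluorescence (ex 370, em 465 nm) followed over 30 min in triplicate. Ki = 1/slope × 1/(1+[S]/Km), from V0/Vi−1 plotted against [I].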
A short description of series [7]: Selectivity ratio of Ki for human seminal fluid PSA to Ki for bovine pancreas chymotrypsin.
Series [8] concerns LNCaP. The experiment in a line: Antitumor activity against human LNCAP cells expressing PSA xenografted in nude mouse assessed as tumor incident at 10 mg/kg, iv qd administered 5 days/week for 3 weeks measured after 3 weeks. Type of series: functional, organism-based. Also noted: dose 10 mg/kg. The essentials: (§2)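 Nude male mice (n = 10 per group) carrying subcutaneous PSA-producing LNCaP xenografts. Dosed 10 mg/kg iv once daily for three cycles of five consecutive days, compound in sterile saline; controls untreated. Tumor measured by caliper, volume = L × W × H × […]. Tumor size and body weight recorded twice per week.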

The subject of series [9] is Mus musculus. The experiment in a line: Inhibition of free PSA level in nude mouse serum xenografted with human LNCAP cells at 10 mg/kg, iv qd administered 5 days/week for 3 weeks measured 24 hrs post last dose by ELISA relative to control. Type of series: functional. The essentials:
(§3)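 LNCaP xenograft-bearing nude mice dosed 10 mg/kg iv (sterile saline) once daily, five consecutive days/week for three courses; controls untreated. Serum free and total PSA measured by ELISA 24 h after the last dose, also expressed per g tumor.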

Series [10] concerns Mus musculus. The experiment in a line: Inhibition of total PSA level in nude mouse serum xenografted with human LNCAP cells at 10 mg/kg, iv qd administered 5 days/week for 3 weeks measured 24 hrs post last dose by ELISA relative to control. Type of series: functional. In outline:
as §3

Series [11] deals with Mus musculus. The experiment in a line: Toxicity in nude mouse xenografted with human LNCAP cells expressing PSA assessed as body weight loss at 10 mg/kg, iv qd measured 5 days/week for 3 weeks. Also noted: dose 10 mg/kg, route intravenous. Type of series: organism-based. Conditions: in vivo. In outline:
as §2

Series [12] concerns LNCaP. In words: Antitumor activity against human LNCAP cells expressing PSA xenografted in nude mouse assessed as delay in tumor growth at 10 mg/kg, iv qd administered 5 days/week for 3 weeks measured after 2 weeks. Type of series: functional, organism-based. Further details: dose 10 mg/kg. In outline:
as §2

As to `CCCC[C@H](NC(=O)[C@H](CCC(N)=O)NC(=O)[C@H](CO)NC(=O)[C@H](Cc1ccccc1)NC(=O)CCCCCNC(=O)c1ccc([125I])cc1)C(=O)N[C@H](CCCBr)B1O[C@@H]2C[C@H]3C[C@H](C3(C)C)[C@]2(C)O1`, the Drug uptake result in the series on Mus musculus [1], in the series on Kidney and with Liver was “Active” throughout.

Regarding `CCCC[C@H](NC(=O)[C@H](CCC(N)=O)NC(=O)[C@H](CO)NC(=O)[C@H](Cc1ccccc1)NC(=O)CCCCCNC(=O)c1ccc([125I])cc1)C(=O)N[C@H](CCCBr)B(O)O`, the Drug uptake entry with Mus musculus [1], in the series with Kidney and with Liver was “Active” in each case.

With `CCCC[C@H](NC(=O)[C@H](CCC(N)=O)NC(=O)[C@H](CO)NC(=O)C[C@H](Cc1ccc2ccccc2c1)NC(=O)CCCCCNC(=O)c1ccc([125I])cc1)C(=O)N[C@H](Cc1ccccc1)B(O)O`, the Drug uptake result in the series on Mus musculus [1], with Kidney and with Liver was “Active” throughout. Moreover, the half-life in series [2] is 2.7 h.

Molecule `CCCC[C@H](NC(=O)[C@H](CCC(N)=O)NC(=O)[C@H](CO)NC(=O)[C@H](CO)NC(=O)CCCCCNC(=O)c1ccc([125I])cc1)C(=O)N[C@H](CCCBr)B(O)O` had a half-life in series [2] of 0.2 h.

For `CCCC[C@H](NC(=O)[C@H](CCC(N)=O)NC(=O)[C@H](CO)NC(=O)C[C@H](Cc1ccc2ccccc2c1)NC(=O)CCCCCN)C(=O)N[C@H](CCCBr)B(O)O`, the Ratio Ki in [3] is 4.94. In series [4], this molecule registered a Ki of 506 nM.

Consider `CCCC[C@H](NC(=O)[C@H](CCC(N)=O)NC(=O)[C@H](CO)NC(=O)C[C@H](Cc1ccc2ccccc2c1)NC(=O)CCCCCN)C(=O)N[C@H](Cc1ccccc1)B(O)O`, for which the Ratio Ki in series [3] was 0.03. The molecule also gave a Ki in series [4] of 7.21 nM.

As to `CCCC[C@H](NC(=O)[C@H](CCC(N)=O)NC(=O)[C@H](CO)NC(=O)CCCCCN)C(=O)N[C@H](CCCBr)B(O)O`, the Ratio Ki in series [3] amounted to 0.83. The Ki in series [4] stood at 251 nM.

Turning to `CCCC[C@H](NC(=O)[C@H](CCC(N)=O)NC(=O)[C@H](CO)NC(=O)CCCCCN)C(=O)N[C@H](Cc1ccccc1)B(O)O`, the Ratio Ki in series [3] worked out at 0.17. In addition, the affinity in series [4] corresponds to a Ki of 3.77 nM.

The molecule `O=C(OCc1ccccc1)c1cccc(CC(=O)N2C(=O)[C@@H](Cc3ccc(O)cc3)[C@H]2C(=O)OCc2ccccc2)c1` returned an IC50 in [5] of 226 nM. That is a sub-micromolar value.

Consider `CCCC[C@H](NC(=O)[C@H](CCCCN)NC(=O)[C@H](CO)NC(=O)[C@H](CO)NC(=O)OCc1ccccc1)C(=O)N[C@H](Cc1ccccc1)B(O)O` (Cbz-SSK[Nle]-dboroPhe), for which, in [3], the Ratio Ki was found to be 0.11. Also, in [4], the affinity corresponds to a Ki of 18.1 nM.

On to `CCCC[C@H](NC(=O)[C@H](CCCCN)NC(=O)[C@H](CO)NC(=O)[C@H](CO)NC(=O)OCc1ccccc1)C(=O)N[C@H](CCCBr)B(O)O` (Cbz-SSK[Nle]-{dboroNva(5-Br)}), for which the Ratio Ki in [3] was found to be 8.13. Further, the affinity in [4] corresponds to a Ki of 197 nM.

In series [6], `CC(C)C[C@H](NC(=O)[C@H](CCCCN)NC(=O)[C@H](CO)NC(=O)[C@@H](N)CO)C(=O)N[C@H](C=O)CCC(N)=O` (H-SSKLQ-aldehyde) gave a Ki of 45000 nM.

With `CCCC[C@H](NC(=O)[C@H](CCC(N)=O)NC(=O)[C@H](CO)NC(=O)[C@H](C)NC(=O)CCCCCN)C(=O)N[C@H](Cc1ccccc1)B(O)O` (H-[Ahx]ASQ[Nle]-dboroPhe), the Ratio Ki in series [3] is 0.12. Moreover, the Ki in [4] stood at 36.2 nM.

As to `CCCC[C@H](NC(=O)[C@H](CCC(N)=O)NC(=O)[C@H](CO)NC(=O)[C@H](C)NC(=O)CCCCCN)C(=O)N[C@H](CCCBr)B(O)O` (H-[Ahx]ASQ[Nle]-{dboroNva(5-Br)}), in series [3], the Ratio Ki was 3.18. The molecule also yielded a Ki in [4] of 166 nM.

For `CCCC[C@H](NC(=O)[C@H](CCC(N)=O)NC(=O)[C@H](CO)NC(=O)[C@H](Cc1ccccc1)NC(=O)CCCCCN)C(=O)N[C@H](CCCBr)B1O[C@@H]2C[C@H]3C[C@H](C3(C)C)[C@]2(C)O1` (H-[Ahx]FSQ[Nle]-X4), the Ratio Ki in series [3] amounted to 6.77. The molecule further gave a Ki in series [4] of 496 nM.

`CCCC[C@H](NC(=O)[C@H](CCC(N)=O)NC(=O)[C@H](CO)NC(=O)[C@H](Cc1ccccc1)NC(=O)CCCCCN)C(=O)N[C@H](Cc1ccccc1)B(O)O` (H-[Ahx]FSQ[Nle]-dboroPhe): the results for the Ratio Ki in [7] and in [3] were 450 and 0.002, respectively. The same molecule came in with a Ki in series [4] of 0.135 nM.

For `CCCC[C@H](NC(=O)[C@H](CCC(N)=O)NC(=O)[C@H](CO)NC(=O)[C@H](Cc1ccccc1)NC(=O)CCCCCN)C(=O)N[C@H](CCCBr)B(O)O` (H-[Ahx]FSQ[Nle]-{dboroNva(5-Br)}), the outcome in the series with LNCaP [8] was inactive. The inhibition in vivo at 10 mg/kg in the series on Mus musculus [9] was 23%; in the series with Mus musculus [10] it was 40%. The Ratio Ki in [3] is 8.03. The molecule also showed a Ki in [4] of 581 nM. The Activity entry in the series with Mus musculus [11] is on record as “Non-toxic”. In addition, the outcome with LNCaP [12] was Active.

On to `CCCC[C@H](NC(=O)[C@H](CCC(N)=O)NC(=O)[C@H](CO)NC(=O)[C@H](CO)NC(=O)CCCCCN)C(=O)N[C@H](CC(C)C)B(O)O` (H-[Ahx]SSQ[Nle]-X2), for which the Ratio Ki in [3] was determined as 3.2. The same molecule yielded a Ki in series [4] of 138 nM.

With `CCCC[C@H](NC(=O)[C@H](CCC(N)=O)NC(=O)[C@H](CO)NC(=O)[C@H](Cc1ccccc1)NC(=O)CCCCCNC(=O)c1ccc(I)cc1)C(=O)N[C@H](CCCBr)B(O)O` ({Benzoyl(4-I)-Ahx}-FSQ[Nle]-{dboroNva(5-Br)}), the Ratio Ki in series [3] amounted to 10.1. Further, the Ki in [4] was determined as 653 nM.

By half-life is commonly meant the time in which the quantity being followed falls by half. For orientation: Ki means the dissociation constant of the complex between target and ligand, obtained from inhibition or displacement. Lower therefore signals a stronger hold on the target. In general, IC50 refers to the concentration that gives 50% inhibition. Read a high IC50 as a need for much substance. As usually defined, the inhibition in vivo is how much of the control response was suppressed. Low readings indicate a response near the control, high ones a response far below the control.

These data come from ChEMBL document CHEMBL2380267, “Structural optimization, biological evaluation, and application of peptidomimetic prostate specific antigen inhibitors” (J Med Chem, 2013).
